# From ChEMBL document CHEMBL1154352, “Toll-like receptor 7 selective synthetic oligoribonucleotide agonists: synthesis and structure-activity relationship studies” (J Med Chem, 2009)
# Calls of active or inactive are those of the source. The calls are words filed in the database; no cut-off is given here.
# Tests used:
# [1] = Metabolic stability in human serum assessed as full length product remaining after 10 mins by HPLC; format: ADME, cell-free; conditions: read-out: Stability
# Summary of the method: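 About 0.5 A260 units compound in 1% human serum in PBS, 37 °C; aliquot taken at 10 min, analysed by anion-exchange HPLC for percent intact full-length product.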
# Homo sapiens = organism: Homo sapiens; assay: Ratio of human TLR7 activity to human TLR8 activity
# Summary of the method: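 TLR7/TLR8 ratio computed from fold NF-κB (SEAP reporter) activation in HEK293 cells stably expressing human TLR7 versus TLR8, compounds at 50 μg/mL, 18 h exposure; representative of three independent experiments.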
# [2] = molecular target: T1, Toll-like receptor 9 (Mus musculus) (UniProt Q9EQU3); assay: Activation of mouse TLR9 expressed in HEK293 assessed as induction of NF-kappaB activity reporter gene assay; format: cell-based
# T1 sequence (whole entry): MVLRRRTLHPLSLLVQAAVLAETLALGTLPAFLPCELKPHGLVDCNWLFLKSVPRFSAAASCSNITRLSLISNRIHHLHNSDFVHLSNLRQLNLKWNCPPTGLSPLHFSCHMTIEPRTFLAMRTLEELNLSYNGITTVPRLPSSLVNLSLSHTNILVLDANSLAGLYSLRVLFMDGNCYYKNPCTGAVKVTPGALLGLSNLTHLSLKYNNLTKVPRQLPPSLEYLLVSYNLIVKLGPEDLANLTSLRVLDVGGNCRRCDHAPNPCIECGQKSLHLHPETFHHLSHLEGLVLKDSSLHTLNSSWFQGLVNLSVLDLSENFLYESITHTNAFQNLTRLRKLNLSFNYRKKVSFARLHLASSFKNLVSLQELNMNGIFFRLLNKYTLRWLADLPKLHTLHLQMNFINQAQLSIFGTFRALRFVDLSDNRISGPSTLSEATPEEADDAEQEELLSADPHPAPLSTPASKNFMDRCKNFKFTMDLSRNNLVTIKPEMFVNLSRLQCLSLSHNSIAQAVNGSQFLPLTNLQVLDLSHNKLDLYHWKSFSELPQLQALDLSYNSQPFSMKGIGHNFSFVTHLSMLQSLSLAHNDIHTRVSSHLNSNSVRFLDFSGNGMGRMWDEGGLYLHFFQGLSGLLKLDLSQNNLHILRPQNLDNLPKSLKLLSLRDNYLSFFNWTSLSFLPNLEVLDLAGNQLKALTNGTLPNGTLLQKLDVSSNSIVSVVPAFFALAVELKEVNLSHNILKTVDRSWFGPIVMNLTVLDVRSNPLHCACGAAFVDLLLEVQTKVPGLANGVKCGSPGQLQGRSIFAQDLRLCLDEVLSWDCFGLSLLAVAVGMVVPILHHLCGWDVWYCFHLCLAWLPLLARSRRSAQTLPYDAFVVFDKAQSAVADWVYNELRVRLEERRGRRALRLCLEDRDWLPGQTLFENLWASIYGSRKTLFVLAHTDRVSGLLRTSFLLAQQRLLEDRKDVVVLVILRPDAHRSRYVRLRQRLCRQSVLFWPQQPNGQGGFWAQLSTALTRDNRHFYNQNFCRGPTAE
# Splenocyte = assay: Immunomodulatory activity in C57BL/6 mouse splenocytes bearing TLR7 receptor assessed as IL6 release at 100 ug/ml after 24 hrs by ELISA; format: functional, cell-based
# Summary of the method: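 C57BL/6 splenocytes in RPMI 1640 with 10% FBS, penicillin/streptomycin, 2 mM L-glutamine, plated at 5 × 10^6 cells/mL; compounds in PBS added, 37 °C for 24 h. Supernatant IL-12 and IL-6 by ELISA; representative of three independent experiments.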
# PBMC = assay: Immunomodulatory activity in human PBMC assessed as induction of IL12 at 100 ug/ml after 24 hrs; format: functional, cell-based
# Summary of the method: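 Human PBMCs plated at 5 × 10^6 cells/mL; compounds dissolved in PBS added at various concentrations, 37 °C for 24 h. Supernatant cytokines/chemokines quantified with human Luminex multiplex kit.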
SMILES,remaining at 10 min [1],Ratio (Homo sapiens),Activity [2],Activity (Splenocyte),Activity (PBMC)
Nc1ccn([C@@H]2O[C@H](COP(=O)(S)O[C@H]3[C@@H](O)[C@H](n4cnc5c(N)ncnc54)O[C@@H]3COP(=O)(S)O[C@H]3[C@@H](O)[C@H](n4cnc5c(N)ncnc54)O[C@@H]3CO)[C@@H](OP(=O)(S)OC[C@H]3O[C@@H](n4ccc(=O)[nH]c4=O)[C@H](O)[C@@H]3OP(=O)(S)OC[C@H]3O[C@@H](n4ccc5c(=O)[nH]c(N)nc54)[C@H](O)[C@@H]3OP(=O)(S)OC[C@H]3O[C@@H](n4cnc5c(N)ncnc54)[C@H](O)[C@@H]3OP(=O)(S)OC[C@H]3O[C@@H](n4ccc(N)nc4=O)[C@H](O)[C@@H]3OP(=O)(S)OC[C@H]3O[C@@H](n4ccc5c(=O)[nH]c(N)nc54)[C@H](O)[C@@H]3OP(=O)(S)OC[C@H]3O[C@@H](n4ccc(N)nc4=O)[C@H](O)[C@@H]3OP(=O)(S)OC[C@H]3O[C@@H](n4ccc(=O)[nH]c4=O)[C@H](O)[C@@H]3OP(=O)(S)OC[C@H]3O[C@@H](n4ccc5c(=O)[nH]c(N)nc54)[C@H](O)[C@@H]3OP(=O)(S)OCC(O)COP(=O)(S)O[C@H]3[C@@H](O)[C@H](n4ccc5c(=O)[nH]c(N)nc54)O[C@@H]3COP(=O)(S)O[C@H]3[C@@H](O)[C@H](n4ccc(=O)[nH]c4=O)O[C@@H]3COP(=O)(S)O[C@H]3[C@@H](O)[C@H](n4ccc(N)nc4=O)O[C@@H]3COP(=O)(S)O[C@H]3[C@@H](O)[C@H](n4ccc5c(=O)[nH]c(N)nc54)O[C@@H]3COP(=O)(S)O[C@H]3[C@@H](O)[C@H](n4ccc(N)nc4=O)O[C@@H]3COP(=O)(S)O[C@H]3[C@@H](O)[C@H](n4cnc5c(N)ncnc54)O[C@@H]3COP(=O)(S)O[C@H]3[C@@H](O)[C@H](n4ccc5c(=O)[nH]c(N)nc54)O[C@@H]3COP(=O)(S)O[C@H]3[C@@H](O)[C@H](n4ccc(=O)[nH]c4=O)O[C@@H]3COP(=O)(S)O[C@H]3[C@@H](O)[C@H](n4ccc(N)nc4=O)O[C@@H]3COP(=O)(S)O[C@H]3[C@@H](O)[C@H](n4cnc5c(N)ncnc54)O[C@@H]3COP(=O)(S)O[C@H]3[C@@H](O)[C@H](n4cnc5c(N)ncnc54)O[C@@H]3CO)[C@H]2O)c(=O)n1 (stereo not given in full),84%,46,inactive,Active,154 pg/mL
Nc1ccn([C@@H]2O[C@H](COP(=O)(S)O[C@H]3[C@@H](O)[C@H](n4cnc5c(N)ncnc54)O[C@@H]3CO)[C@@H](OP(=O)(S)OC[C@H]3O[C@@H](n4ccc5c(=O)[nH]c(N)nc54)[C@H](O)[C@@H]3OP(=O)(S)OC[C@H]3O[C@@H](n4ccc(=O)[nH]c4=O)[C@H](O)[C@@H]3OP(=O)(S)OC[C@H]3O[C@@H](n4ccc5c(=O)[nH]c(N)nc54)[C@H](O)[C@@H]3OP(=O)(S)OC[C@H]3O[C@@H](n4cnc5c(N)nc(N)nc54)[C@H](O)[C@@H]3OP(=O)(S)OC[C@H]3O[C@@H](n4cnc5c(N)ncnc54)[C@H](O)[C@@H]3OP(=O)(S)OC[C@H]3O[C@@H](n4ccc5c(=O)[nH]c(N)nc54)[C@H](O)[C@@H]3OP(=O)(S)OC[C@H]3O[C@@H](n4ccc(N)nc4=O)[C@H](O)[C@@H]3OP(=O)(S)OC[C@H]3O[C@@H](n4ccc(=O)[nH]c4=O)[C@H](O)[C@@H]3OP(=O)(S)OC[C@H]3O[C@@H](n4ccc(=O)[nH]c4=O)[C@H](O)[C@@H]3OP(=O)(S)OCC(O)COP(=O)(S)O[C@H]3[C@@H](O)[C@H](n4ccc(=O)[nH]c4=O)O[C@@H]3COP(=O)(S)O[C@H]3[C@@H](O)[C@H](n4ccc(=O)[nH]c4=O)O[C@@H]3COP(=O)(S)O[C@H]3[C@@H](O)[C@H](n4ccc(N)nc4=O)O[C@@H]3COP(=O)(S)O[C@H]3[C@@H](O)[C@H](n4ccc5c(=O)[nH]c(N)nc54)O[C@@H]3COP(=O)(S)O[C@H]3[C@@H](O)[C@H](n4cnc5c(N)nc(N)nc54)O[C@@H]3COP(=O)(S)O[C@H]3[C@@H](O)[C@H](n4cnc5c(N)nc(N)nc54)O[C@@H]3COP(=O)(S)O[C@H]3[C@@H](O)[C@H](n4ccc5c(=O)[nH]c(N)nc54)O[C@@H]3COP(=O)(S)O[C@H]3[C@@H](O)[C@H](n4ccc(=O)[nH]c4=O)O[C@@H]3COP(=O)(S)O[C@H]3[C@@H](O)[C@H](n4ccc5c(=O)[nH]c(N)nc54)O[C@@H]3COP(=O)(S)O[C@H]3[C@@H](O)[C@H](n4ccc(N)nc4=O)O[C@@H]3COP(=O)(S)O[C@H]3[C@@H](O)[C@H](n4cnc5c(N)ncnc54)O[C@@H]3CO)[C@H]2O)c(=O)n1 (stereo not given in full),74%,13.4,inactive,Active,864 pg/mL
Nc1ccn([C@@H]2O[C@H](COP(=O)(S)O[C@H]3[C@@H](O)[C@H](n4cnc5c(N)ncnc54)O[C@@H]3COP(=O)(S)O[C@H]3[C@@H](O)[C@H](n4cnc5c(N)ncnc54)O[C@@H]3CO)[C@@H](OP(=O)(S)OC[C@H]3O[C@@H](n4ccc(=O)[nH]c4=O)[C@H](O)[C@@H]3OP(=O)(S)OC[C@H]3O[C@@H](n4ccc5c(=O)[nH]c(N)nc54)[C@H](O)[C@@H]3OP(=O)(S)OC[C@H]3O[C@@H](n4cnc5c(N)ncnc54)[C@H](O)[C@@H]3OP(=O)(S)OC[C@H]3O[C@@H](n4cnc5c(N)ncnc54)[C@H](O)[C@@H]3OP(=O)(S)OC[C@H]3O[C@@H](n4ccc5c(=O)[nH]c(N)nc54)[C@H](O)[C@@H]3OP(=O)(S)OC[C@H]3O[C@@H](n4ccc(N)nc4=O)[C@H](O)[C@@H]3OP(=O)(S)OC[C@H]3O[C@@H](n4ccc(=O)[nH]c4=O)[C@H](O)[C@@H]3OP(=O)(S)OC[C@H]3O[C@@H](n4ccc5c(=O)[nH]c(N)nc54)[C@H](O)[C@@H]3OP(=O)(S)OCC(O)COP(=O)(S)O[C@H]3[C@@H](O)[C@H](n4ccc5c(=O)[nH]c(N)nc54)O[C@@H]3COP(=O)(S)O[C@H]3[C@@H](O)[C@H](n4ccc(=O)[nH]c4=O)O[C@@H]3COP(=O)(S)O[C@H]3[C@@H](O)[C@H](n4ccc(N)nc4=O)O[C@@H]3COP(=O)(S)O[C@H]3[C@@H](O)[C@H](n4ccc5c(=O)[nH]c(N)nc54)O[C@@H]3COP(=O)(S)O[C@H]3[C@@H](O)[C@H](n4cnc5c(N)ncnc54)O[C@@H]3COP(=O)(S)O[C@H]3[C@@H](O)[C@H](n4cnc5c(N)ncnc54)O[C@@H]3COP(=O)(S)O[C@H]3[C@@H](O)[C@H](n4ccc5c(=O)[nH]c(N)nc54)O[C@@H]3COP(=O)(S)O[C@H]3[C@@H](O)[C@H](n4ccc(=O)[nH]c4=O)O[C@@H]3COP(=O)(S)O[C@H]3[C@@H](O)[C@H](n4ccc(N)nc4=O)O[C@@H]3COP(=O)(S)O[C@H]3[C@@H](O)[C@H](n4cnc5c(N)ncnc54)O[C@@H]3COP(=O)(S)O[C@H]3[C@@H](O)[C@H](n4cnc5c(N)ncnc54)O[C@@H]3CO)[C@H]2O)c(=O)n1 (stereo not given in full),76%,30.7,inactive,Active,240 pg/mL
